{"source": "paper PMC11100557", "about": "(Science Advances, 2024)", "key": {"KIN10 mutant 3": {"molecular_target": "KIN10 mutant 3 (Arabidopsis thaliana, UniProt Q38997, K63A/K69A/L73A/R65A/R66A)", "sequence (Q38997 19-271 K63A/R65A/R66A/K69A/L73A limits assumed)": "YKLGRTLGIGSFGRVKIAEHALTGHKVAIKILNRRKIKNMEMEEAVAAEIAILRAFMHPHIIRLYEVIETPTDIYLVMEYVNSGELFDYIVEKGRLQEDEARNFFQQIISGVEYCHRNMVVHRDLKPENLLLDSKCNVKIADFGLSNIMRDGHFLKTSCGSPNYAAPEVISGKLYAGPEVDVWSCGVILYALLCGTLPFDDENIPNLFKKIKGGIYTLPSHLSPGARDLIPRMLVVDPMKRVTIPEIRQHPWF", "assay": "MST binding of ATP to KIN10 mutant 3", "settings": "fig. S5", "procedure,_shortened": "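KIN10 kinase-domain mutant 3 (K63A-R65A-R66A-K69A-L73A), N-His6, expressed in E. coli BL21(DE3), Ni-NTA purified. Protein labeled with NT647 via NHS coupling to lysines (30 min on ice), free dye removed by size exclusion into MST buffer (50 mM phosphate pH 7.4, 150 mM NaCl, MgCl2, 1 mM DTT, 0.05% Tween 20).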"}, "[1]": {"molecular_target": "T1, KIN10 mutant 3 (K63A-R65A-R66A-K69A-L73A) (Arabidopsis thaliana, UniProt Q38997, K63A/K69A/L73A/R65A/R66A)", "T1 sequence (Q38997 19-271 K63A/R65A/R66A/K69A/L73A limits assumed)": "as above", "assay": "KIN10 kinase activity assay with SPS peptide, mutant 3", "type": "biochemical", "settings": "1 mM T6P, 50 nM KIN10 mutant 3 plus 50 nM GRIK1"}, "KIN10 K63A": {"molecular_target": "KIN10 K63A (Arabidopsis thaliana, UniProt Q38997, K63A)", "sequence (Q38997 19-271 K63A limits assumed)": "as the sequence (Q38997 19-271 K63A/R65A/R66A/K69A/L73A limits assumed) above, with A47R, A48R, A51K, A55L counted along it", "assay": "MST binding of T6P to KIN10 K63A", "procedure,_shortened": "(§1)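 N-terminal His6-tagged recombinant KIN10 was expressed in E. coli BL21(DE3), Ni-NTA purified, and NT647-labelled on lysines via NHS coupling. Free dye was removed by size exclusion into MST buffer (50 mM phosphate pH 7.4, 150 mM NaCl, 1 mM DTT, 0.05% Tween 20). 100 nM labelled protein was titrated with serially diluted T6P. Microscale thermophoresis was run at 25°C, 40% MST power and 80% LED power.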"}, "KIN10 R66A": {"molecular_target": "KIN10 R66A (Arabidopsis thaliana, UniProt Q38997, R66A)", "sequence (Q38997 19-271 R66A limits assumed)": "as the sequence (Q38997 19-271 K63A/R65A/R66A/K69A/L73A limits assumed) above, with A45K, A47R, A51K, A55L counted along it", "assay": "MST binding of T6P to KIN10 R66A", "procedure,_shortened": "as §1"}, "KIN10 mutant 1": {"molecular_target": "KIN10 mutant 1 (Arabidopsis thaliana, UniProt Q38997, K34A/R23A/R32A)", "sequence (Q38997 19-271 R23A/R32A/K34A limits assumed)": "as the sequence (Q38997 19-271 K63A/R65A/R66A/K69A/L73A limits assumed) above, with R5A, R14A, K16A, A45K, A47R, A48R, A51K, A55L counted along it", "assay": "KIN10 kinase activity assay with SPS peptide, mutant 1", "type": "biochemical", "settings": "1 mM T6P, 200 ng KIN10 mutant 1 and 200 ng GRIK1"}, "[2]": {"molecular_target": "KIN10 mutant 1 (R23A-R32A-K34A) (Arabidopsis thaliana, UniProt Q38997, K34A/R23A/R32A)", "sequence (Q38997 19-271 R23A/R32A/K34A limits assumed)": "as the sequence (Q38997 19-271 K63A/R65A/R66A/K69A/L73A limits assumed) above, with R5A, R14A, K16A, A45K, A47R, A48R, A51K, A55L counted along it", "assay": "MST binding of T6P to KIN10 mutant 1", "procedure,_shortened": "(§2)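 Alanine-substituted KIN10 kinase domain was made by overlap PCR and cloned into pET28a. It was expressed with an N-terminal His6 tag in E. coli BL21(DE3) and Ni-NTA purified. Protein was NT647-NHS labelled and desalted into phosphate buffer pH 7.4 with NaCl, DTT and Tween 20. 100 nM labelled protein was mixed with a T6P serial dilution, and MST was read at 25°C (40% MST, 80% LED power).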"}, "KIN10 mutant 2": {"molecular_target": "KIN10 mutant 2 (Arabidopsis thaliana, UniProt Q38997, K54A/K56A/R52A/R53A)", "sequence (Q38997 19-271 R52A/R53A/K54A/K56A limits assumed)": "as the sequence (Q38997 19-271 K63A/R65A/R66A/K69A/L73A limits assumed) above, with R34A, R35A, K36A, K38A, A45K, A47R, A48R, A51K, A55L counted along it", "assay": "KIN10 kinase activity assay with SPS peptide, mutant 2", "type": "biochemical", "settings": "1 mM T6P, 200 ng KIN10 mutant 2 and 200 ng GRIK1"}, "KIN10 K63A-R66A-R141A": {"molecular_target": "KIN10 K63A-R66A-R141A (Arabidopsis thaliana, UniProt Q38997, K63A/R141A/R66A)", "sequence (Q38997 19-271 K63A/R66A/R141A limits assumed)": "as the sequence (Q38997 19-271 K63A/R65A/R66A/K69A/L73A limits assumed) above, with A47R, A51K, A55L, R123A counted along it", "assay": "biochemical", "type": "binding"}, "GRIK1-KIN10": {"tested_on": "GRIK1-KIN10", "settings": "MST; ref Zhai et al. ([9]); cited from earlier work"}, "[3]": {"molecular_target": "T1, KIN10 mutant 3 (K63A-R65A-R66A-K69A-L73A)", "assay": "MST binding of T6P to KIN10 mutant 3"}, "[4]": {"molecular_target": "plant α-catalytic subunit of SnRK1 (Arabidopsis thaliana, UniProt Q38997)", "sequence (Q38997 19-271 limits assumed)": "as the sequence (Q38997 19-271 K63A/R65A/R66A/K69A/L73A limits assumed) above, with A45K, A47R, A48R, A51K, A55L counted along it", "assay": "Inhibition of the SnRK1 α-catalytic subunit by sugar phosphates", "type": "biochemical", "settings": "table S4"}, "KIN10 R141A": {"molecular_target": "KIN10 R141A (Arabidopsis thaliana, UniProt Q38997, R141A)", "sequence (Q38997 19-271 R141A limits assumed)": "as the sequence (Q38997 19-271 K63A/R65A/R66A/K69A/L73A limits assumed) above, with A45K, A47R, A48R, A51K, A55L, R123A counted along it", "assay": "MST binding of T6P to KIN10 R141A", "procedure,_shortened": "as §1"}, "WT KIN10 [5]": {"molecular_target": "T2, WT KIN10 (Arabidopsis thaliana, UniProt Q38997)", "T2 sequence (Q38997 19-271 limits assumed)": "as the sequence (Q38997 19-271 K63A/R65A/R66A/K69A/L73A limits assumed) above, with A45K, A47R, A48R, A51K, A55L counted along it", "assay": "MST binding of T6P to WT KIN10 kinase domain"}, "WT KIN10 [6]": {"molecular_target": "T2, WT KIN10", "assay": "KIN10 kinase activity assay with SPS peptide, WT KIN10", "type": "biochemical"}, "[7]": {"molecular_target": "KIN10 mutant 2 (R52A-R53A-K54A-K56A) (Arabidopsis thaliana, UniProt Q38997, K54A/K56A/R52A/R53A)", "sequence (Q38997 19-271 R52A/R53A/K54A/K56A limits assumed)": "as the sequence (Q38997 19-271 K63A/R65A/R66A/K69A/L73A limits assumed) above, with R34A, R35A, K36A, K38A, A45K, A47R, A48R, A51K, A55L counted along it", "assay": "MST binding of T6P to KIN10 mutant 2", "procedure,_shortened": "as §2"}}}
{"smiles": "Nc1ncnc2c1ncn2[C@@H]1O[C@H](COP(=O)(O)OP(=O)(O)OP(=O)(O)O)[C@@H](O)[C@H]1O", "note": "[ATP, adenosine triphosphate]", "values": [{"measurement": "Kd for ATP, mutant 3 compared with WT KIN10", "setting": "KIN10 mutant 3", "result": "no change"}]}
{"smiles": "O=P(O)(O)OC[C@H]1O[C@H](O[C@H]2O[C@H](CO)[C@@H](O)[C@H](O)[C@H]2O)[C@H](O)[C@@H](O)[C@@H]1O", "note": "[T6P, trehalose 6-phosphate]", "values": [{"measurement": "reduction of mutant 3 activation by GRIK1 in the presence of T6P", "setting": "[1]", "result": "no reduction"}, {"measurement": "Kd", "setting": "KIN10 K63A", "result": "47 ± 7", "unit": "µM"}, {"measurement": "increase of Kd versus WT", "setting": "KIN10 K63A; span over the three single mutants K63A, R66A and R141A, versus WT", "result": "1.9- to 2.5 fold"}, {"measurement": "Kd", "setting": "KIN10 R66A", "result": "40 ± 5", "unit": "µM"}, {"measurement": "activation of mutant 1 by GRIK1 in the presence of T6P", "setting": "KIN10 mutant 1", "result": "reduced"}, {"measurement": "Kd", "setting": "[2]", "result": "26 ± 6", "unit": "µM"}, {"measurement": "Kd by MST", "setting": "[2]; KIN10 mutant 1, Table 1 series", "result": "no significant difference"}, {"measurement": "activation of mutant 2 by GRIK1 in the presence of T6P", "setting": "KIN10 mutant 2", "result": "reduced"}, {"measurement": "Kd", "setting": "KIN10 K63A-R66A-R141A; Kds determined by MST, KIN10 K63A-R66A-R141A, Table 2 series", "result": 143, "unit": "µM"}, {"measurement": "increase in Kd versus WT", "setting": "KIN10 K63A-R66A-R141A; triple mutant K63A-R66A-R141A versus WT", "result": "sevenfold"}, {"measurement": "reduction of affinity of GRIK1 for KIN10 on T6P binding", "setting": "GRIK1-KIN10", "result": "threefold"}, {"measurement": "Kd", "setting": "[3]", "result": "165 ± 21", "unit": "µM"}, {"measurement": "reduction of affinity of T6P binding versus WT KIN10", "setting": "[3]; mutant 3 versus WT", "result": "fivefold"}, {"measurement": "inhibition of the plant α-catalytic subunit of SnRK1", "setting": "[4]", "result": "specifically inhibited"}, {"measurement": "Kd", "setting": "KIN10 R141A", "result": "52 ± 7", "unit": "µM"}, {"measurement": "Kd", "setting": "WT KIN10 [5]", "result": "28 ± 4", "unit": "µM"}, {"measurement": "IC50", "setting": "WT KIN10 [6]", "result": 40, "unit": "µM"}, {"measurement": "change of basal activity of WT KIN10 on addition of T6P", "setting": "WT KIN10 [6]; 1 mM T6P, 50 nM KIN10, no GRIK1", "result": "doubling"}, {"measurement": "Kd", "setting": "[7]", "result": "34 ± 5", "unit": "µM"}, {"measurement": "Kd by MST", "setting": "[7]; KIN10 mutant 2, Table 1 series", "result": "no significant difference"}]}
